Screening results as filed in PubChem BioAssay.
In the library only some 1.9% were active in any assay of this set; here they are far more common.
M4 PAM: positive allosteric modulators of human muscarinic M4 receptor; hit rate 0.4% among 360,000; CHO-K1 hM4/Gqi5, Fluo-8 calcium fluorescence, ACh EC20; 0% = ACh EC20, 100% = maximal ACh; activation, % at 3 µM;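 active = activation above its plate's cutoff, the mean activation of sample wells plus 3 SD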
Target sequence (P08173 whole entry, looked up): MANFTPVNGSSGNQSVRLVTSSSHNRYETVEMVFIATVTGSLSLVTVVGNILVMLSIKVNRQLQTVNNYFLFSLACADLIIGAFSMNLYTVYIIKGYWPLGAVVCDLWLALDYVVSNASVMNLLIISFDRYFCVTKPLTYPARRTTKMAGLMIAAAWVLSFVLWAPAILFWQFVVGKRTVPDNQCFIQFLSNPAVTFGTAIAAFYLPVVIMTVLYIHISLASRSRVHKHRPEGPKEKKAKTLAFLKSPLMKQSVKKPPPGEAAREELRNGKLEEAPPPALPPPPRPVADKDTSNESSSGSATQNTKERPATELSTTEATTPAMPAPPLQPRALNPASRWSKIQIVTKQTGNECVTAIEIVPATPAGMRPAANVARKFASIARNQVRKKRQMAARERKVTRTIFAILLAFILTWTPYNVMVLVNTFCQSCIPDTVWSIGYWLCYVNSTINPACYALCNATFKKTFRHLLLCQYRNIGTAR
M5 antag: blocks acetylcholine activation of human M5 receptor; CHO-hM5 cells, Fluo-8 calcium fluorescence, ACh EC80; inhibition, % at 3 µM; hit rate 0.59% among 360,000;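 active = inhibition above a per-plate cutoff, the mean of that plate's test compounds plus 3 SD, cut at about 27% in these data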
M5 PAM: positive allosteric modulators of human muscarinic M5 receptor; P08912; CHO-K1 hM5, Fluo-8 calcium, ACh EC20 PAM; 0% = ACh EC20, 100% = ACh EC100; activation, % at 3 µM; hit rate 0.3% among 360,000; AID 624038;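 active = activation above the run cutoff, the mean activation of all test compounds plus 3 SD, cut at about 18% in these data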
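Replicates: One well per compound, no replicates | System: Human M5 receptor in CHO-K1 cells | Benchmarks: Low control EC20 acetylcholine (0%), high control EC100 acetylcholine (100%) | Probe or stimulus: Acetylcholine, EC20 level | Times: Fluo-8 loading 80 min at 37 °C plus 30 min room temperature | Signal: Intracellular calcium via Fluo-8 fluorescence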
CHRM5 agonist: CHRM5 agonism in calcium assay. P08912. CHO-K1 hM5 cells, Fluo-8 calcium fluorescence; 0% DMSO wells, 100% maximal acetylcholine response. activation, % at 3 µM. hit rate 0.19% among 360,000;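 active = activation above the run's mean over test compounds plus 3 SD, cut at about 23% in these data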;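 also: signal is peak over basal fluorescence ratio across the kinetic read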
CHRM4 antagonist: CHRM4 antagonism in calcium assay | CHO-hM4 cells, ACh EC80, Fluo-8 calcium fluorescence | P08173 | hit rate 0.73% among 360,000 | inhibition, % at 3 µM;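 active = inhibition above its plate's cutoff, the mean inhibition of sample wells plus 3 SD, cut at about 27% in these data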
M4 ag: agonists of human muscarinic M4 receptor (CHRM4) | P08173 | hit rate 0.14% among 360,000 | activation, % at 3 µM | CHO-K1 hM4/Gqi5, Fluo-8 calcium fluorescence; vehicle 0%, full acetylcholine response 100%;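 active = activation above the run mean over all test wells plus 3 SD, cut at about 32% in these data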;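 also: peak over basal fluorescence ratio per well then scaled between controls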
Numbers stand for hits; - = inactive.

SMILES	M4 PAM	M5 antag	M5 PAM	CHRM5 agonist	CHRM4 antagonist	M4 ag
COc1cccc(NC(=O)CSC2=NN3CCCC(=O)N=C3S2)c1	-	-	-	-	-	-
CCCc1cc2c(cc1N(C)S(=O)(=O)c1ccccc1)OCO2	-	28	-	-	-	-
Cc1c(N=Cc2c(O)n(C3CCCCC3)c(=O)[nH]c2=O)c(=O)n(-c2ccccc2)n1C	-	-	20	-	-	-
O=C(C(=Cc1ccccc1)CN1CCCCC1)c1ccccc1	-	-	-	-	29	-
Cc1cn(CCOc2ccc(Cl)cc2)c(=O)[nH]c1=O	-	-	-	-	-	-
CCCN(CC(=O)Nc1ccccc1OC)C(=O)c1ccc(COc2ccccc2)o1	-	-	-	-	-	-
COC(CN(C)C(=O)c1ccc(CS(=O)(=O)c2ccccc2C)o1)OC	-	-	-	-	-	-
COc1ccc(CCN(C)S(=O)(=O)c2cn(C)c(=O)n(C)c2=O)cc1OC	-	-	-	-	-	-
COc1ccc(N2CC(C(=O)N3CCN(c4ccccc4)CC3)CC2=O)cc1 (stereo not drawn)	-	31	-	-	-	-
COc1ccc(C(=O)NNC(=O)CSc2nnnn2C)cc1	-	-	19.3	-	-	-
COc1cccc(CNCCc2c[nH]c3ccccc23)c1OCc1ccccc1	-	29	-	-	-	38
CC(OC(=O)CSc1ccc([N+](=O)[O-])cc1)C(=O)NC1CC1 (stereo not drawn)	-	-	-	-	-	-
O=C(COC(=O)COc1ccccc1)Nc1ccc(Br)cc1F	14	-	-	-	-	-
COc1ccccc1N1CCN(C(=O)c2oc3c(c2C)C(=O)CC(C)(C)C3)CC1	-	29	-	-	-	-
CCOC(=O)CN1N=C(/C=C/c2ccccc2)CCC1=O	-	-	-	28	-	-
O=C(NC1CCCC1)C(C1CC1)n1c(C2CCCC2)nc2ccccc21 (stereo not drawn)	-	-	-	-	-	-
c1ccc(-c2ccc(OCCCNC3CCCC3)cc2)cc1	-	33	-	-	39	-
NC(=O)c1nc(C(=O)N2CCCCC2)c2ccccc2n1	-	-	-	-	-	-
CCCCN1C2=C(C(=O)CC(C)(C)C2)C(c2ccccc2)C2=C1c1ccccc1C2=O (stereo not drawn)	-	-	-	-	-	-
Cc1[nH]c2ccc3c(ncn3CCC#N)c2c1C	-	-	-	-	31	-
COc1ccc(N2C(=O)c3ccc(C(=O)Nc4ccccc4O)cc3C2=O)cc1	-	-	-	-	-	-
COc1ccc(C(=O)N/C(=C\c2cn(S(=O)(=O)N(C)C)c3ccccc23)C(=O)N2CCN(C)CC2)cc1OC	-	-	-	-	-	-
Cn1cc(C(=O)N2CCN(c3ccccn3)CC2)c(=O)c2cc(S(=O)(=O)N3CCOCC3)ccc21	-	-	20	-	-	-
CCOc1ccc(NC(=O)CN2C(=O)S/C(=C/c3cccn3C)C2=O)cc1	-	28	-	-	-	-
O=P(CCO)(c1ccccc1)c1ccccc1	-	-	-	-	-	-
CC(NCCC(c1ccccc1)c1ccccc1)c1ccccc1 (stereo not drawn)	-	-	-	-	44.9	-
O=C(O)C(c1ccccc1)N1C(=O)/C(=C\c2ccc(O)c(O)c2)SC1=S (stereo not drawn)	-	-	-	-	-	35.0
Cc1cc(Oc2nc3ccccn3c(=O)c2/C=C(\C#N)C(=O)NC2CCS(=O)(=O)C2)ccc1Cl (stereo not drawn)	-	-	-	-	-	-
COc1ccc(NC(=O)c2cccnc2Nc2ccc(OC)cc2)cc1	-	-	-	-	52	-
COc1ccc(C2(C)NC(=O)N(CC(=O)Nc3cccnc3Cl)C2=O)cc1 (stereo not drawn)	-	-	-	-	-	-
